In ChEMBL document CHEMBL4350958, “Rational Design of Short Peptide Variants by Using Kunitzin-RE, an Amphibian-Derived Bioactivity Peptide, for Acquired Potent Broad-Spectrum Antimicrobial and Improved Therapeutic Potential of Commensalism Coinfection of Pathogens” (J Med Chem, 2019):

Key:
[1] = Therapeutic index, ratio of MHC10 for hemolytic activity in human RBC to MIC95 against Candida albicans cgmcc2.2086; type: toxicity; conditions: human red blood cells (erythrocytes), read-out: TI
Summary of the method: (§1)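 Therapeutic index = MHC divided by MIC. MHC is the lowest concentration giving >10% lysis of human RBC (1 h, 37 °C, 1-128 µM, A576). MIC is 95% growth inhibition by broth microdilution: bacteria in MHB 24 h at 37 °C; Candida in MOPS-buffered RPMI 1640 at (0.5–1) × 10^3 CFU mL−1, 48 h at 28 °C.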

[2] = system: Escherichia coli; experiment: Antibacterial activity against Escherichia coli ATCC 25922 measured after 18 to 24 hrs in presence of NH4Cl; type: functional
[3] = system: Escherichia coli; experiment: Antibacterial activity against Escherichia coli ATCC 25922 measured after 18 to 24 hrs in presence of ZnCl2; type: functional
[4] = system: Candida albicans; experiment: Antifungal activity against Candida albicans cgmcc2.2086 measured after 48 hrs in presence of MgCl by broth microdilution method; type: functional; conditions: cgmcc2.2086, 48 h
[5] = system: Escherichia coli; experiment: Bactericidal activity against Escherichia coli UB1005 incubated for 24 hrs followed by replating on agar plate and measured after overnight incubation; type: functional; conditions: UB1005, 24 h, read-out: MBC>99.9
Summary of the method: (§2)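 Mid-log bacteria diluted in MHB to (0.5–1) × 10^5 CFU/mL and mixed 1:1 with peptide serially diluted in 0.2% BSA. After 24 h at 37 °C, 50 μL of each mixture was plated on agar and incubated overnight. MBC taken as the lowest concentration killing >99.9% of cells. At least three independent experiments, each with three technical replicates.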

[6] = system: Staphylococcus aureus; experiment: Antibacterial activity against methicillin-resistant Staphylococcus aureus ATCC 43300 measured after 24 hrs; type: functional; conditions: ATCC 43300, 24 h
Summary of the method: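 Broth microdilution modified from NCCLS. Mid-log bacteria at (0.5–1) × 10^5 CFU mL−1 in MHB, mixed with peptides serially diluted in 0.2% BSA. Incubated 24 h at 37 °C, read at A492. MIC taken as lowest concentration giving 95% growth inhibition. At least three independent experiments, each with three technical replicates.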

[7] = system: Staphylococcus aureus; experiment: Bactericidal activity against Staphylococcus aureus ATCC 29213 incubated for 24 hrs followed by replating on agar plate and measured after overnight incubation; type: functional; conditions: ATCC 29213, 24 h, read-out: MBC>99.9
Summary of the method: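 After the 24 h, 37 °C MHB microdilution MIC assay, 50 μL from each well was plated on agar and incubated overnight. MBC taken as lowest peptide concentration killing >99.9% of cells. At least three independent experiments, each with three technical replicates.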

[8] = system: Staphylococcus aureus; experiment: Antibacterial activity against Staphylococcus aureus ATCC 29213 measured after 18 to 24 hrs in presence of NH4Cl; type: functional
Summary of the method: (§3)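 MIC broth microdilution (MHB, 0.2% BSA peptide diluent, A492, 95% inhibition) run in the presence of physiological salts at final concentrations of 6 μM NH4Cl or 8 μM ZnCl2. Three independent assays, each with three technical replicates.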

[9] = system: Salmonella typhimurium; experiment: Bactericidal activity against Salmonella typhimurium C7731 incubated for 24 hrs followed by replating on agar plate and measured after overnight incubation; type: functional, Salmonella enterica subsp. enterica serovar Typhimurium; conditions: Salmonella enterica, C7731, 24 h; read-out: MBC>99.9; summary of the method: as §2
[10] = system: Candida albicans; experiment: Antifungal activity against Candida albicans cgmcc2.2086 measured after 48 hrs in presence of FeCl by broth microdilution method; type: functional; conditions: cgmcc2.2086, 48 h
[11] = Therapeutic index, ratio of MHC10 for hemolytic activity in human RBC to MIC95 against Candida tropicalis cgmcc2.1975; type: toxicity; conditions: human red blood cells (erythrocytes), read-out: TI; summary of the method: as §1
[12] = Therapeutic index, ratio of MHC10 for hemolytic activity in human RBC to MIC95 against Candida parapsilosis cgmcc2.3989; type: toxicity; conditions: human red blood cells (erythrocytes), read-out: TI; summary of the method: as §1
[13] = system: Salmonella typhimurium; experiment: Antibacterial activity against Salmonella typhimurium C7731 measured after 24 hrs; type: functional, Salmonella enterica subsp. enterica serovar Typhimurium; conditions: Salmonella enterica, C7731, 24 h
Summary of the method: (§4)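 Broth microdilution adapted from NCCLS. Mid-log bacteria were diluted in MHB to a final (0.5–1) × 10^5 CFU mL−1. Peptides were serially diluted in 0.2% BSA and mixed with an equal volume of cells. After 24 h at 37 °C, MIC was read at A492 as the lowest concentration inhibiting 95% of growth. At least three independent experiments, each with three technical replicates.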

[14] = system: Escherichia coli; experiment: Antibacterial activity against Escherichia coli K88 measured after 24 hrs; type: functional; conditions: K88, 24 h; summary of the method: as §4
[15] = Bactericidal activity against Salmonella pullorum ATCC 7913 incubated for 24 hrs followed by replating on agar plate and measured after overnight incubation; type: functional, Salmonella enterica subsp. enterica serovar Pullorum; conditions: Salmonella enterica, ATCC 7913, 24 h; read-out: MBC>99.9; summary of the method: as §2
[16] = system: Candida parapsilosis; experiment: Antifungal activity against Candida parapsilosis cgmcc2.3989 measured after 48 hrs by broth microdilution method; type: functional; conditions: Lodderomyces parapsilosis, cgmcc2.3989, 48 h
Summary of the method: (§5)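 Modified CLSI M27-A2 microdilution. Yeast colonies were diluted in MOPS-buffered RPMI 1640 to a final (0.5–1) × 10^3 CFU mL−1 and mixed with an equal volume of peptide serially diluted in 0.2% BSA. After 48 h at 28 °C, MIC was read at A492 as the lowest concentration inhibiting 95% of growth. At least three independent experiments, each with three technical replicates.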

[17] = system: Escherichia coli; experiment: Bactericidal activity against Escherichia coli ATCC 25922 incubated for 24 hrs followed by replating on agar plate and measured after overnight incubation; type: functional; conditions: ATCC 25922, 24 h, read-out: MBC>99.9
Summary of the method: (§6)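 After the 24 h, 37 °C MHB microdilution (0.5–1 × 10^5 CFU mL−1 inoculum, peptides diluted in 0.2% BSA), 50 μL from each well was plated on agar and incubated overnight. MBC was taken as the lowest concentration killing >99.9% of cells. Three or more independent experiments, each with triplicate technical replicates.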

[18] = system: Pseudomonas aeruginosa; experiment: Bactericidal activity against Pseudomonas aeruginosa ATCC 27853 incubated for 24 hrs followed by replating on agar plate and measured after overnight incubation; type: functional; conditions: ATCC 27853, 24 h, read-out: MBC>99.9; summary of the method: as §2
[19] = system: Escherichia coli; experiment: Bactericidal activity against Escherichia coli K88 incubated for 24 hrs followed by replating on agar plate and measured after overnight incubation; type: functional; conditions: K88, 24 h, read-out: MBC>99.9; summary of the method: as §2
[20] = system: Escherichia coli; experiment: Bactericidal activity against Escherichia coli 078 incubated for 24 hrs followed by replating on agar plate and measured after overnight incubation; type: functional; conditions: Escherichia coli, 078, 24 h; read-out: MBC>99.9; summary of the method: as §6
[21] = system: Staphylococcus aureus; experiment: Antibacterial activity against Staphylococcus aureus ATCC 29213 measured after 18 to 24 hrs in presence of ZnCl2; type: functional; summary of the method: as §3
[22] = system: Staphylococcus epidermidis; experiment: Antibacterial activity against Staphylococcus epidermidis ATCC 12228 measured after 24 hrs; type: functional; conditions: ATCC 12228, 24 h; summary of the method: as §4
[23] = system: Staphylococcus aureus; experiment: Antibacterial activity against Staphylococcus aureus ATCC 29213 measured after 18 to 24 hrs in presence of MgCl2; type: functional
[24] = system: Candida albicans; experiment: Antifungal activity against Candida albicans cgmcc2.2086 measured after 48 hrs by broth microdilution method; type: functional; conditions: cgmcc2.2086, 48 h; summary of the method: as §5
[25] = system: Candida albicans; experiment: Antifungal activity against Candida albicans cgmcc2.2086 measured after 48 hrs in presence of NaCl by broth microdilution method; type: functional; conditions: cgmcc2.2086, 48 h

| Substance | selectivity ratio [1] | MIC95 [2] | MIC95 [3] | MIC95 [4] | MBC [5] | MIC95 [6] | MBC [7] | MIC95 [8] | MBC [9] | MIC95 [10] | selectivity ratio [11] | selectivity ratio [12] | MIC95 [13] | MIC95 [14] | MBC [15] | MIC95 [16] | MBC [17] | MBC [18] | MBC [19] | MBC [20] | also measured |
| --- | --- | --- | --- | --- | --- | --- | --- | --- | --- | --- | --- | --- | --- | --- | --- | --- | --- | --- | --- | --- | --- |
| H-AARIILRGRFR-NH2 | 5.04 | 8 µM | 4 µM | > 128 µM | 8 µM | 8 µM | 8 µM | 16 µM | 16 µM | 128 µM | 5.04 | 5.04 | 8 µM | 2 µM | 8 µM | 64 µM | 8 µM | 32 µM | 4 µM | 8 µM | MIC95 [21]: 8 µM; MIC95 [22]: 8 µM; MIC95 [23]: 16 µM; MIC95 [24]: 128 µM; MIC95 [25]: > 128 µM |
| H-AARIILRIRFR-NH2 | 25.4 | 4 µM | 4 µM | 16 µM | 8 µM | 2 µM | 4 µM | 2 µM | 8 µM | 8 µM | 25.4 | 25.4 | 4 µM | 2 µM | 4 µM | 4 µM | 4 µM | 32 µM | 4 µM | 4 µM | MIC95 [21]: 2 µM; MIC95 [22]: 2 µM; MIC95 [23]: 2 µM; MIC95 [24]: 8 µM; MIC95 [25]: 32 µM |
| H-AARIILRWRFR-NH2 | 50.8 | 4 µM | 4 µM | 16 µM | 4 µM | 1 µM | 2 µM | 2 µM | 4 µM | 8 µM | 50.8 | 50.8 | 4 µM | 2 µM | 4 µM | 4 µM | 4 µM | 4 µM | 4 µM | 2 µM | MIC95 [21]: 1 µM; MIC95 [22]: 1 µM; MIC95 [23]: 2 µM; MIC95 [24]: 8 µM; MIC95 [25]: 16 µM |
